Key:
Acetylcholinesterase [1] = target: T1, Acetylcholinesterase (Homo sapiens, UniProt P22303); test: In vitro inhibitory concentration against purified Acetylcholinesterase of human erythrocytes; value ranges from 7.3-50.4
[2] = target: T2, Amine oxidase [flavin-containing] B (Rattus norvegicus, UniProt P19643); test: In vitro inhibitory concentration against Monoamine oxidase B of rat brain homogenates; value ranges from 0.4-1.3; type: tissue-based
T2 sequence (P19643 whole entry): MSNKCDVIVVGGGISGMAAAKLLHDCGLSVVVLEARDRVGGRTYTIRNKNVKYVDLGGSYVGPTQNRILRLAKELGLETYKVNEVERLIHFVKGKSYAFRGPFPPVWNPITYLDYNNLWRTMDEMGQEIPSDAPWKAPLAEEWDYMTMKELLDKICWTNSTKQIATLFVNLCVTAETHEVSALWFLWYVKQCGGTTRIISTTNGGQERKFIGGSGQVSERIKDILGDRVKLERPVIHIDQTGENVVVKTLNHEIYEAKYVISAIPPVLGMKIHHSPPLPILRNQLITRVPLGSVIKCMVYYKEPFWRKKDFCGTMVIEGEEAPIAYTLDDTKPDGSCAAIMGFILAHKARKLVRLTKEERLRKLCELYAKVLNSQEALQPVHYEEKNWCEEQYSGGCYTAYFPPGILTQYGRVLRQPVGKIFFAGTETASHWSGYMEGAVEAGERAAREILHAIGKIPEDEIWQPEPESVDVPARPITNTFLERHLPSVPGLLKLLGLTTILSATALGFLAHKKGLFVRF

[3] = target: T3, Amine oxidase [flavin-containing] A (Rattus norvegicus, UniProt P21396); test: In vitro inhibitory concentration against Monoamine oxidase A of rat brain homogenates; value ranges from 0.5-1.4; type: tissue-based
T3 sequence (P21396 whole entry): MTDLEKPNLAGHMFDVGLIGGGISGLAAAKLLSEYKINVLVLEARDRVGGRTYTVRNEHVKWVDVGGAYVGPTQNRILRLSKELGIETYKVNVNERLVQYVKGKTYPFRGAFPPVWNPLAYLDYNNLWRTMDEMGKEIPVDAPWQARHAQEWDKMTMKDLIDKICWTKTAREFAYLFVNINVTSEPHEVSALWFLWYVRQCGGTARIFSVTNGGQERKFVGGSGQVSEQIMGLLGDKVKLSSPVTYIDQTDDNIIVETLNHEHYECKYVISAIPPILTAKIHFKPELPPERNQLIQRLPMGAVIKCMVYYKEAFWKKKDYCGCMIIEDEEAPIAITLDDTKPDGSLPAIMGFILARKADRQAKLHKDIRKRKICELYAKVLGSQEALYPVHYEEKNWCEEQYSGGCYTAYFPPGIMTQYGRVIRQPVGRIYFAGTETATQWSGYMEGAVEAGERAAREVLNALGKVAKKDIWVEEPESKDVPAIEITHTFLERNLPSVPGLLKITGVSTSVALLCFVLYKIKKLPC

Acetylcholinesterase [4] = target: T1, Acetylcholinesterase; test: In vitro inhibitory concentration against purified Acetylcholinesterase of human erythrocytes; value ranges from 0.16-0.18
Butyrylcholinesterase [5] = target: T4, Butyrylcholinesterase (Equus caballus, UniProt Q9N1N9); test: In vitro inhibitory concentration against Butyrylcholinesterase of horse serum; value ranges from 0.23-0.26
T4 sequence (Q9N1N9 whole entry): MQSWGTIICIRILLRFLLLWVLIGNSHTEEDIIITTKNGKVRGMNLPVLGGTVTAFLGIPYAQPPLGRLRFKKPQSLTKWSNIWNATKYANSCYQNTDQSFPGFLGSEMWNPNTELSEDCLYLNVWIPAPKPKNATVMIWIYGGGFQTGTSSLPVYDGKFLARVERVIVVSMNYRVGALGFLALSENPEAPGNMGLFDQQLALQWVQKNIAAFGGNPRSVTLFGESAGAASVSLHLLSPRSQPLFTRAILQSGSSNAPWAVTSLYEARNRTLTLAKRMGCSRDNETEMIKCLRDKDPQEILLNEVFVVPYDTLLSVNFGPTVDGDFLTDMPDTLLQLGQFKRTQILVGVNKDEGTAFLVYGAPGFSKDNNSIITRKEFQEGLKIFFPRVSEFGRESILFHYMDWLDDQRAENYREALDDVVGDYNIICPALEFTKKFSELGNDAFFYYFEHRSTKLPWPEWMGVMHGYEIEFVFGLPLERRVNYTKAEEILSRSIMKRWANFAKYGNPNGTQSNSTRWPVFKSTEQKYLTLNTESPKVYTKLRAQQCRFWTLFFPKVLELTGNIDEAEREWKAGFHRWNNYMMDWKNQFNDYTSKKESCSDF
In short: (§1)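 Ellman assay followed, with 200 µM butyrylthiocholine as substrate. Runs were in triplicate with four-point dose-response curves. IC50 and fiducial limits came from log concentration versus % inhibition.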

[6] = target: T2, Amine oxidase [flavin-containing] B; test: In vitro inhibitory concentration against Monoamine oxidase B of rat brain homogenates; type: tissue-based
[7] = target: T3, Amine oxidase [flavin-containing] A; test: In vitro inhibitory concentration against Monoamine oxidase A of rat brain homogenates; value ranges from 230-820; type: tissue-based
Butyrylcholinesterase [8] = target: T4, Butyrylcholinesterase; test: In vitro inhibitory concentration against Butyrylcholinesterase of horse serum; value ranges from 0.22-1.54; in short: as §1
[9] = target: T2, Amine oxidase [flavin-containing] B; parameters: species or system Brain
[10] = target: T3, Amine oxidase [flavin-containing] A; test: In vitro inhibitory concentration against Monoamine oxidase A of rat brain homogenates; value ranges from 1.7-3.9; type: tissue-based
Acetylcholinesterase [11] = target: T1, Acetylcholinesterase; test: In vitro inhibitory concentration against purified Acetylcholinesterase of human erythrocytes; value ranges from 2.0-15.2
Butyrylcholinesterase [12] = target: T4, Butyrylcholinesterase; test: In vitro inhibitory concentration against Butyrylcholinesterase of horse serum; value ranges from 4.8-73.9; in short: as §1
[13] = target: T3, Amine oxidase [flavin-containing] A; test: In vitro inhibitory concentration against Monoamine oxidase A of rat brain homogenates; type: tissue-based
Acetylcholinesterase [14] = target: T1, Acetylcholinesterase; test: In vitro inhibitory concentration against purified Acetylcholinesterase of human erythrocytes; value ranges from 2.2-6.4
[15] = target: T3, Amine oxidase [flavin-containing] A; test: In vitro inhibitory concentration against Monoamine oxidase A of rat brain homogenates; value ranges from 0.47; type: tissue-based
Acetylcholinesterase [16] = target: T1, Acetylcholinesterase; test: In vitro inhibitory concentration against purified Acetylcholinesterase of human erythrocytes; value ranges from 1.66-3.14
Acetylcholinesterase [17] = target: T1, Acetylcholinesterase; test: In vitro inhibitory concentration against purified Acetylcholinesterase of human erythrocytes; value ranges from 13.6-198
Butyrylcholinesterase [18] = target: T4, Butyrylcholinesterase; test: In vitro inhibitory concentration against Butyrylcholinesterase of horse serum; value ranges from 2.77-15.4; in short: as §1
Acetylcholinesterase [19] = target: T1, Acetylcholinesterase; test: In vitro inhibitory concentration against purified Acetylcholinesterase of human erythrocytes
[20] = target: T3, Amine oxidase [flavin-containing] A; test: In vitro inhibitory concentration against Monoamine oxidase A of rat brain homogenates; value ranges from 75-240; type: tissue-based
[21] = target: T2, Amine oxidase [flavin-containing] B; test: In vitro inhibitory concentration against Monoamine oxidase B of rat brain homogenates; value ranges from 77-123
Acetylcholinesterase [22] = target: T1, Acetylcholinesterase; test: In vitro inhibitory concentration against purified Acetylcholinesterase of human erythrocytes; value ranges from 8.6-49.9

T1 sequence (P22303 whole entry): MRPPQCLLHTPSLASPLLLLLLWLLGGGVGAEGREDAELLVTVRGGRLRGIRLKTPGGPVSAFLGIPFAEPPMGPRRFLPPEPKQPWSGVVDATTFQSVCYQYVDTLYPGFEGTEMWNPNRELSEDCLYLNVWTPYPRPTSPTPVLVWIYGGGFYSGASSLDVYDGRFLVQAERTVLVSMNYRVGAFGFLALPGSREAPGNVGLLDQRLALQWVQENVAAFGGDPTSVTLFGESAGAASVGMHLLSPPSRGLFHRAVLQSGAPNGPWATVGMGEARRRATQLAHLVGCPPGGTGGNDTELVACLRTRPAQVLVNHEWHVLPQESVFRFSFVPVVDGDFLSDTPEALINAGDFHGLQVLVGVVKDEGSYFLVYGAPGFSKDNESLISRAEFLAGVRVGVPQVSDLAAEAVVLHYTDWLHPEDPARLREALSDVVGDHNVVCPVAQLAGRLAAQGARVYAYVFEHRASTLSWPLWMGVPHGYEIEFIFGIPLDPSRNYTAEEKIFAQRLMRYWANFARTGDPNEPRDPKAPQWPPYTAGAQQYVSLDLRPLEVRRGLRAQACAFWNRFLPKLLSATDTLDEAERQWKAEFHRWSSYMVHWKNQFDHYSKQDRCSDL

`C#CCN(C)CCc1cccc(OC(=O)N(C)CC)c1` was tested, and the IC50 (Acetylcholinesterase [1]) was 16.6 µM, the IC50 [2] was 800 nM and the IC50 [3] was 800 nM.
With `C#CC(C)NCCc1cccc(OC(=O)N(C)C)c1` (stereo not drawn) the IC50 (Acetylcholinesterase [4]) was 170 nM, the IC50 (Butyrylcholinesterase [5]) was 240 nM and the IC50 [6] was over 1 mM. For the same molecule, the IC50 [7] was 440 µM.
With `C#CCNCCc1cccc(OC(=O)N(C)CC)c1` the IC50 (Butyrylcholinesterase [8]) was 540 nM, the IC50 [9] was 7.8 µM and the IC50 [10] was 2600 nM.
Molecule `C#CCN[C@H]1CCc2ccc(OC(=O)N(C)CCC)cc21` has an IC50 (Acetylcholinesterase [11]) of 8.5 µM, an IC50 (Butyrylcholinesterase [12]) of 12.4 µM and an IC50 [6] of over 1 mM. It also gave an IC50 [13] of over 1 mM.
Molecule `C#CCN(C)[C@@H](C)Cc1cccc(OC(=O)N(C)CCCCCC)c1` has an IC50 (Acetylcholinesterase [14]) of 3.4 µM.
For `C#CCNC1CCc2ccc(O)cc21` (stereo not drawn), the IC50 [15] was 670 nM.
With `CN(C)C(=O)Oc1ccc2c(c1)C(N(C)C)CC2` (stereo not drawn) the IC50 (Acetylcholinesterase [16]) was 2150 nM.
In the case of `C#CCNC1CCc2ccc(OC(=O)N(C)C3CCCCC3)cc21` (stereo not drawn), the IC50 (Acetylcholinesterase [17]) is reported as 41.2 µM and the IC50 (Butyrylcholinesterase [18]) is reported as 5.56 µM.
`C#CCNC1CCc2ccc(OC(=S)N(C)C)cc21` (stereo not drawn) gave an IC50 (Acetylcholinesterase [19]) of over 500 µM, an IC50 [20] of 130 µM and an IC50 [21] of 98 µM.
`C#CCN(CC)C1CCc2ccc(OC(=O)N(C)C)cc21` (stereo not drawn) gave an IC50 (Acetylcholinesterase [22]) of 17.9 µM.

Reference: ChEMBL document CHEMBL1135657, “Novel dual inhibitors of AChE and MAO derived from hydroxy aminoindan and phenethylamine as potential treatment for Alzheimer's disease” (J Med Chem, 2002)
